Test results taken from ChEMBL document CHEMBL4680121, “Development of (4-methoxyphenyl)-1H-tetrazol-5-amine regioisomers as a new class of selective antitubercular agents” (Eur J Med Chem, 2020).

How the values were obtained:
[1] = test system: Mycobacterium tuberculosis; assay: Antitubercular activity against Mycobacterium tuberculosis H37Rv ATCC 25618 assessed as inhibition of microbial growth incubated for 1 week by MABA method; assay type: functional; conditions: H37Rv ATCC 25618, 168 h, time 1 weeks
How it was run: (§1)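 Microplate Alamar Blue assay in Middlebrook 7H9 broth with 10% OADC. Inoculum from fresh LJ culture was adjusted to McFarland 1 and diluted 1:20. DMSO stocks were two-fold serially diluted to final 0.125–512 µg/ml, with growth and sterile controls. Plates ran 1 week at 37 °C, then Alamar blue was added for 24 h. MIC is the lowest concentration preventing the blue-to-pink change.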

[2] = test system: Mycobacterium tuberculosis; assay: Antitubercular activity against Mycobacterium tuberculosis Spec.192 assessed as inhibition of microbial growth incubated for 1 week by MABA method; assay type: functional; conditions: Mycobacterium tuberculosis, 192, 168 h; time 1 weeks; how it was run: as §1
[3] = test system: Mycolicibacterium fortuitum; assay: Antibacterial activity against Mycobacterium fortuitum assessed as inhibition of microbial growth incubated for 1 week by MABA method; assay type: functional; conditions: 168 h, time 1 weeks
How it was run: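 Microplate Alamar Blue assay using two-fold serial microdilution in Middlebrook 7H9 broth with 10% OADC, compounds 0.125–512 µg/ml from DMSO stocks. Inoculum came from fresh LJ culture, was adjusted to McFarland 1 and diluted 1:20. Plates were incubated 1 week at 37 °C, Alamar blue was added and plates were re-incubated 24 h. MIC was the lowest concentration preventing the blue-to-pink change. Each plate carried growth and sterile controls.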

[4] = test system: Mycobacterium tuberculosis; assay: Antitubercular activity against Mycobacterium tuberculosis H37Rv ATCC 25618 assessed as fractional inhibitory concentration index incubated for 14 days in presence of 1/2 x MIC ethambutol by MABA method; assay type: functional; conditions: time 14 day
How it was run: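 Interaction analysis in Middlebrook 7H9 with 10% OADC. Combination MICs came from mixing the derivative (1 to 1/32 MIC) with the reference drug at 1/2 MIC, and the reverse, after 14 days at 37 °C with McFarland 1 inoculum. FICI was calculated from the combination MIC values and the MICs alone.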

Staphylococcus aureus = assay: Antibacterial activity against Staphylococcus aureus ATCC 6538 assessed as bacterial growth inhibition measured after 18 hrs by two-fold serial microdilution method; assay type: functional
How it was run: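 Two-fold serial broth microdilution in MH II medium following modified CLSI procedures. Compounds were dissolved in DMSO and diluted in medium to at most 1% solvent, tested from 0.03125 to 512 μg/ml. Final inoculum 10^6 CFU/ml. MIC was taken as the lowest concentration with no visible growth after 18 h at 35 °C.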

Caco-2 = assay: Cytotoxicity against human Caco-2 cells assessed as LDH release at 100 uM incubated for 72 hrs by LDH assay; assay type: cell-based; conditions: caco-2, 72 h
How it was run: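 LDH release measured with a kit after 72 h exposure to 100 μM compound. Cells were seeded at 1×10^4 per well in DMEM or EMEM with 2% FBS. Absorbance was read at 490 nm. Release (%) = (A sample − A low control)/(A high control − A low control) × 100, with the Triton X-100 (1%) control taken as 100% release. Values are mean ± SD of three independent experiments run in triplicate.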

[5] = test system: Mycobacterium tuberculosis; assay: Potentiation of rifampicin-induced antimycobacterial activity against Mycobacterium tuberculosis H37Rv ATCC 25618 assessed as fold decrease in rifampicin MIC at 1/2X MIC incubated for 14 days in presence of rifampicin by MABA method; assay type: functional; conditions: time 14 day
How it was run: (§2)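 Combination assay in Middlebrook 7H9 broth with 10% OADC. The reference drug (INH, RMP, SM or EMB) was varied from 1 to 1/32 of its MIC, and the test derivative was fixed at 1/2 its own MIC. Single-agent MICs were determined first by MABA. Inoculum was 1 McFarland, with 14 days of incubation at 37 °C. The endpoint was the lowest reference-drug concentration that inhibited growth.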

[6] = test system: Mycobacterium tuberculosis; assay: Potentiation of rifampicin-induced antimycobacterial activity against Mycobacterium tuberculosis Spec.192 assessed as fold decrease in rifampicin MIC at 1/2X MIC incubated for 14 days in presence of rifampicin by MABA method; assay type: functional; conditions: time 14 day; how it was run: as §2
[7] = test system: Mycobacterium tuberculosis; assay: Potentiation of ethambutol-induced antimycobacterial activity against Mycobacterium tuberculosis H37Rv ATCC 25618 assessed as fold decrease in ethambutol MIC at 1/2X MIC incubated for 14 days in presence of ethambutol by MABA method; assay type: functional; conditions: time 14 day; how it was run: as §2
[8] = test system: Mycobacterium tuberculosis; assay: Potentiation of ethambutol-induced antimycobacterial activity against Mycobacterium tuberculosis Spec.192 assessed as fold decrease in ethambutol MIC at 1/2X MIC incubated for 14 days in presence of ethambutol by MABA method; assay type: functional; conditions: time 14 day; how it was run: as §2

| Structure (SMILES) | MIC [1] [µg/mL] | MIC [2] [µg/mL] | MIC [3] [µg/mL] | fractional inhibitory concentration index (FICI) [4] | MIC (Staphylococcus aureus) [µg/mL] | Activity (Caco-2) | fold change (FC) [5] | fold change (FC) [6] | fold change (FC) [7] | fold change (FC) [8] |
| --- | --- | --- | --- | --- | --- | --- | --- | --- | --- | --- |
| COc1ccc(-n2nnnc2Nc2cccc(Br)c2)cc1 | 2 | 2 | 256 | 0.75 | > 256 | < 17% | 2 | 2 | 2 | 2 |
| COc1ccc(-n2nnnc2Nc2ccc(Br)cc2)cc1 | 2 | 2 | > 512 | 0.625 | > 256 | Non-Toxic | – | – | – | – |
